Screens from PubChem.
LANA-H2A inh = blockers of LANA interaction with H2A/H2B – biochemical, FP readout, HTS, primary screen; inhibition, % (test concentration not listed); Protein LANA1 (Human herpesvirus 8 type P (isolate GK18)), Q9QR71; cell-free LANA-H2A/H2B peptide, fluorescence polarization; AID 2629, 2010; actives 0.6% (n = 320,000); in the data active means inhibition mostly above about 10%, no sharp cut-off; inactive means mostly below about 6.7%
GSK3B inh = human GSK3beta kinase inhibitors, primary screen, biochemical, cell-free homogeneous, HTS; GST-GSK3beta kinase, ADP-Glo luminescence, 60 min; active compounds read low; actives 0.038% (n = 300,000); activity score (negative = inhibition), % at 10 µM; AID 2097, 2009; Glycogen synthase kinase-3 beta (Homo sapiens), P49841;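 active means more than half of replicate wells score below -50%, meaning over 50% inhibition versus plate controls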
Target sequence (P49841 whole entry, looked up): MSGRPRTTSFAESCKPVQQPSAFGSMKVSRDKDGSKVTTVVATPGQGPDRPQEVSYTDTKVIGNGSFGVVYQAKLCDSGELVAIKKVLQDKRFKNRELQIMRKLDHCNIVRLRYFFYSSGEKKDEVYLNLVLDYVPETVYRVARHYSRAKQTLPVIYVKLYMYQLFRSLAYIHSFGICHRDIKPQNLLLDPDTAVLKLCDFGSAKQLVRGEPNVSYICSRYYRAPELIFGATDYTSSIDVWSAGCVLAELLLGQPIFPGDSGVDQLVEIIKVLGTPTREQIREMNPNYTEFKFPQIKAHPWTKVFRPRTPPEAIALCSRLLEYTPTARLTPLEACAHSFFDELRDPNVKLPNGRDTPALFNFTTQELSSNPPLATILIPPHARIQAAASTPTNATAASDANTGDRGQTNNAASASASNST
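Test system: GST-fused GSK3beta enzyme, cell-free | Quantity: 1.6 ng GST-GSK3beta enzyme per well | Reagent: 25 µM ATP with peptide substrate | Schedule: 60 min enzyme reaction, room temperature | Signal: Luminescent ADP-Glo measurement of ADP formed | Read-out basis: Score relative to plate controls | Control set: DMSO and 20 µM GW8510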
Lipid droplet = inhibitors of hepatocyte lipid droplet formation, primary screen, imaging, high-throughput imaging, BODIPY stain; AML12 mouse hepatocytes, oleate lipid droplets; inhibition, % at 6.5 µM; actives 0.4% (n = 240,000);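 active means lipid droplet intensity inhibited by at least 50%, with more than 500 cells counted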
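Assay system: AML12 mouse liver cells | Compound: 6.5 µM single-point dosing | Schedule: Overnight exposure | Technique: Fluorescence imaging, 20x objective, two fields per well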
TAG inh = inhibitors of triacylglycerol accumulation, primary screen, cell-based, uHTS, fluorescence, H9c2; H9c2 cells, Nile Red lipid (TAG) fluorescence; cells loaded with 200 µM oleic acid; inhibition, % at 12.5 µM; actives 0.66% (n = 230,000); AID 651582, 2012;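 active means pattern-corrected inhibition of lipid staining of at least 50% with the nuclear-stain viability signal not falling by more than 50%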
STK33 inh = inhibitors of purified STK33 kinase, primary screen, biochemical, ADP-Glo luminescence, homogeneous, cell-free; MBP phosphorylation; inhibition, % at 10 µM; Serine/threonine-protein kinase 33 (Homo sapiens), Q9BYT3; AID 2661, 2010; actives 0.073% (n = 320,000);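 active means inhibition at or above 25%, using the most active replicate where run in duplicate; inactive means inhibition below 25%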
GSK3 alpha inh = blockers of GSK3A enzyme activity – biochemical, luminescence, cell-free homogeneous, HTS, primary screen; GSK-3 alpha kinase, ADP-Glo luminescence, 60 min; inhibition, % at 10 µM; actives 0.1% (n = 320,000);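 active means more than half of replicates show inhibition above 20%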;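 further: GST-tagged GSK-3 alpha with peptide substrate and 25 µM ATP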
Hep lipid conf = hepatocyte lipid droplet accumulation inhibitors, confirmation, imaging, AML12 mouse hepatocytes, single concentration, high-content. shares compounds with Lipid droplet. BODIPY lipid droplet imaging; droplets induced with 100 µM oleic acid. inhibition, % at 5.2 µM. actives 65% (n = 870). AID 463183, 2010;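 active means inhibition of lipid droplet metric at least 50%, with more than 300 cells in each of four replicates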
AML12 cytotox = AML12 hepatocyte cytotoxicity, counter-screen for hepatic lipid droplet formation project, imaging, DAPI nuclear morphology imaging | shares compounds with Lipid droplet | AID 463200, 2010 | actives 3% (n = 870) | z-score at 5 µM | AML12 mouse hepatocytes; active compounds read high; cells fed 100 µM oleate overnight; in the data active means z-score above about 6.3;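 further: compound exposure lasted overnight at 37 °C before fixation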
AML12 tox conf = AML12 hepatocyte cytotoxicity, confirmation, cytotoxicity control for hepatic lipid droplet formation project, cell-based, single concentration. shares compounds with Lipid droplet. AML12 mouse hepatocyte viability, ATP luminescence; cells loaded with 100 µM oleic acid. cytotoxicity, % at 50 µM. 530 tested, under 10 active. AID 463219, 2010;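 active means cytotoxicity above 50% in each of four replicates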;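 further: compound exposure lasted overnight at 37 °C before the ATP read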
Hits are given with their value; - = inactive; . = no result given. Rows were chosen to be rich in hits. Some 1.3% of all compounds tested hit in one or more screens of this group.

SMILES	LANA-H2A inh	GSK3B inh	Lipid droplet	TAG inh	STK33 inh	GSK3 alpha inh	Hep lipid conf	AML12 cytotox	AML12 tox conf
Cc1ccccc1N1CCN(C(=S)c2ccc(-c3ccc([N+](=O)[O-])cc3)o2)CC1	-	-	86	-	-	-	69	-	.
CCOC(=O)c1ccc(S(=O)(=O)Nc2ccc(N3CCOCC3)cc2)cc1	-	-	86	.	-	-	79	-	-
CCN(CC)CC#CCC(O)(c1ccccc1)C1CCCCC1 (centres undefined)	-	-	-	-	-	-	.	.	.
CC1=NN(C(=O)CSCc2ccccc2)C(O)(c2ccc(Cl)cc2)C1 (centres undefined)	-	-	-	-	-	-	.	.	.
O=C(CNS(=O)(=O)c1ccccc1Br)OCC(=O)N1CCc2ccccc21	-	-	-	-	-	-	.	.	.
O=C1CN(C(=O)Cn2ncc(Cl)c(Cl)c2=O)c2ccccc2N1	.	-	126	69	.	.	-	-	.
Oc1oc(-c2ccccc2Br)nc1C=Nc1ccc(Br)cn1	-	-	-	-	-	-	.	.	.
COc1ccc(/C=C(\NC(=O)c2cccs2)C(=O)Nc2cccc3ccccc23)cc1OC	-	-	83.6	.	-	-	102.4	-	-
CCOc1ccc(C(C)NC(=O)Cc2ccccc2)cc1OCC (centres undefined)	-	-	53	.	-	-	73	-	-
CC(C)c1ccc(N(C(=O)c2csnn2)C(C(=O)NC(C)(C)C)c2ccncc2)cc1 (centres undefined)	-	-	.	.	-	-	.	.	.
CCOC(=O)c1ccc(NC(=O)CSc2nc3c(c(=O)n2-c2ccccc2OC)SCC3)cc1	-	-	87.0	-	-	-	105.3	-	-
Cc1ccc(-c2[nH]c3ccccc3c2SCCNC(=O)c2ccc(S(=O)(=O)N3CCOCC3)cc2)cc1	-	-	54	-	-	-	91	-	-
Cc1ccccc1OCc1nnc(SCC(=O)Nc2ccc3c(c2)oc2ccccc23)n1C	-	-	93	.	-	-	-	-	.
CCOc1ccc(C(C)NC(=O)Cc2ccccc2F)cc1OCC (centres undefined)	-	-	50	-	-	-	93	-	-
CCC1=NN=C(c2ccc(F)cc2)C(c2c[nH]c3ccccc23)N1O (centres undefined)	-	-	64.7	-	-	-	-	-	.
O=C(CSc1nc2ccccc2c(=O)[nH]1)N1CCN(c2ccccc2)CC1	-	-	-	-	-	-	.	.	.
CC(C)(C)N1C(=O)[C@H]2[C@@H](c3ccc(Br)cc3)N3C(=O)N(c4cccc(F)c4)C(=O)[C@@]3(Cc3ccccc3)[C@H]2C1=O	-	-	.	.	-	.	.	.	.
CC1CCN(C(=O)c2ccc3c(c2NCCO)C(=O)c2ccccc2C3=O)CC1	-	-	68	118	-	-	109	-	-
C/C(N)=C(/C#N)C(=O)CSc1nnc(Nc2cccc(C)c2)s1	-	-	77.8	-	-	-	98.9	-	-
COc1ccc2c(c1)O[C@@H](c1cccc(C(F)(F)F)c1)[C@H](OC(=O)NCCc1ccc(OC)c(OC)c1)C2=O	-	-	64	.	-	-	75	-	.
O=C(COC(=O)c1ccncc1)Nc1cc(S(=O)(=O)N2CCOCC2)ccc1Cl	.	.	.	-	.	.	.	.	.
CCNC(=S)N1CCc2cc(OC)c(OC)cc2C1COc1ccccc1OC (centres undefined)	-	-	62.1	-	-	-	92.8	-	-
O=C(CCNC(=O)C1CCN(S(=O)(=O)c2ccccc2)CC1)NCCc1cccc(F)c1	-	-	54	.	-	-	-	-	.
Cn1c(=O)c(=O)n(C)c2cc(N3CCCC3)c(NS(=O)(=O)c3ccc(Cl)cc3)cc21	-	-	50.1	.	-	-	-	-	.
COc1ccc(C(=O)OC(C)C(=O)NC(C)CCc2ccccc2)cc1[N+](=O)[O-] (centres undefined)	-	-	68.4	.	-	-	109.3	-	-
SMILES	LANA-H2A inh	GSK3B inh	Lipid droplet	TAG inh	STK33 inh	GSK3 alpha inh	Hep lipid conf	AML12 cytotox	AML12 tox conf
COc1cc(NC(=O)c2ccco2)c(OC)cc1NC(=O)Nc1ccccc1Cl	-	-	82	.	-	-	114	-	-
C[C@H]1CN([C@@H](C)CO)C(=O)c2cc(Br)cnc2O[C@@H]1CN(C)S(=O)(=O)c1cn(C)cn1	.	.	.	-	.	.	.	.	.
Cn1cnc(S(=O)(=O)N2CCN(C(c3ccc(F)cc3)c3ccc(F)cc3)CC2)c1	-	-	-	.	-	-	.	.	.
CCOC(=O)N1CCN(C(=O)CSCC(=O)Nc2nc(-c3cccs3)cs2)CC1	-	-	79	.	-	-	97	-	-
CCN1C(N(C)CCc2cccs2)=N[C@@H](c2ccccc2)C(C(=O)OC)=C1C	-	-	-	-	-	-	.	.	.
O=[N+]([O-])c1ccccc1N/N=C\c1ccccc1Cl	-	-	59.3	-	-	-	-	-	.
O=C(Nc1ccnn1C1CCN(Cc2ccc(CO)o2)CC1)c1ccc2c(c1)OCO2	-	-	-	-	-	-	.	.	.
CCn1c(SCC(=O)N2CCCCCC2)nc2ccccc2c1=O	-	-	-	.	-	-	.	.	.
Clc1ccc(Nc2nc(NCCN3CCOCC3)nc(N3CCOCC3)n2)cc1	-	-	65.8	-	-	-	75.2	18.6	.
O=C(CSc1nnc(-c2ccccc2)o1)c1nnc(-c2ccccc2)o1	-	-	.	.	-	-	.	.	.
CCOc1ccc2ccccc2c1/C=N/NC(=O)CNC(=O)C(c1ccccc1)c1ccccc1	-	-	82	.	-	-	92	-	-
CC(C)C(=O)N1CCC(n2nccc2NC(=O)CCOc2ccccc2)CC1	-	-	-	-	-	.	.	.	.
CCc1cccc(NC(=O)CCCn2nc(CC)n3c(cc4occc43)c2=O)c1	-	-	53	.	-	-	94	-	-
